Test system: Plasmodium falciparum
Assay: Antimalarial activity against Plasmodium falciparum K1 by automated image mining based cytological profiling assay
Type: functional, organism-based
Summary of the method: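 Parasite cultures in 384-well format, read by automated imaging. Infected erythrocytes detected by DAPI nuclear staining against WGA-AlexaFluor 488 host-cell stain, and viability by Mitotracker Red CMXRos. Total culture parasitaemia quantified. EC50 given as mean±SD of two independent experiments, each in duplicate.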

| EC50 | Structure (SMILES) |
| --- | --- |
| 0.2 µM | COc1ccc(CO[C@@H]([C@H](O)COC(c2ccccc2)(c2ccccc2)c2ccccc2)[C@H](OCc2ccc(OC)cc2)c2cnc(N(C)C)nc2)cc1 |
| 0.478 µM | COc1ccc(CO[C@H]([C@H](O)COC(c2ccccc2)(c2ccccc2)c2ccccc2)[C@H](OCc2ccc(OC)cc2)c2cnn(C)c2)cc1 |
| 0.237 µM | COc1ccc(O[C@@H]([C@H](Oc2ccc(OC)cc2)c2cnn(C)c2)[C@@H](COC(c2ccccc2)(c2ccccc2)c2ccccc2)OS(C)(=O)=O)cc1 |

The remaining lines, values behind:

| Structure (SMILES) | EC50 |
| --- | --- |
| COc1ccc(CO[C@H]([C@H](O)COC(c2ccccc2)(c2ccccc2)c2ccccc2)[C@H](OCc2ccc(OC)cc2)c2cnc(N(C)C)nc2)cc1 | 0.559 µM |
| COc1ccc(CO[C@H]([C@H](OCc2ccc(OC)cc2)c2cnn(C)c2)[C@@H](COC(c2ccccc2)(c2ccccc2)c2ccccc2)OS(C)(=O)=O)cc1 | 0.158 µM |
| COc1ccc(CO[C@@H]([C@H](OCc2ccc(OC)cc2)c2cnc(N(C)C)nc2)[C@@H](COC(c2ccccc2)(c2ccccc2)c2ccccc2)OS(C)(=O)=O)cc1 | 0.198 µM |
| COc1ccc(CO[C@H]([C@H](OCc2ccc(OC)cc2)c2cnc(N(C)C)nc2)[C@@H](CO)OS(C)(=O)=O)cc1 | 5.03 µM |

Source: ChEMBL document CHEMBL3352416, “Discovery of carbohybrid-based 2-aminopyrimidine analogues as a new class of rapid-acting antimalarial agents using image-based cytological profiling assay” (J Med Chem, 2014)
